This note sets out measurements from ChEMBL document CHEMBL1143847, “Competitive inhibitors of the CphA metallo-beta-lactamase from Aeromonas hydrophila” (Antimicrob Agents Chemother, 2007).

Substrate in data set [1]: C[C@@H](O)[C@H]1C(=O)N2C(C(=O)O)=C(SCCNC=N)C[C@H]12
The data set can be described thus: Activity of Aeromonas hydrophila beta lactamase CphA at pH 7.0. The essentials: (§1)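 Wild-type CphA kinetics with imipenem as substrate, measured in a mixed buffer adjusted to the stated pH with HCl or NaOH. The buffer held 40 mM sodium acetate, 20 mM each of cacodylate, MOPS, TAPS, CHES and CAPS, and 20 μg/ml BSA. Runs were at 30°C in thermostatted cells. Km and kcat came from initial rates. At pH 10 only kcat/Km was taken, because imipenem hydrolyses spontaneously.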

Substrate in data set [2]: C[C@@H](O)[C@H]1C(=O)N2C(C(=O)O)=C(SCCNC=N)C[C@H]12
The data set can be described thus: Activity of Aeromonas hydrophila beta lactamase CphA at pH 9.0. The essentials: as §1

Substrate in data set [3]: C[C@@H](O)[C@H]1C(=O)N2C(C(=O)O)=C(SCCNC=N)C[C@H]12
The data set can be described thus: Activity of Aeromonas hydrophila beta lactamase CphA at pH 8.0. The essentials:
as §1

B1: Beta-lactamase (Aeromonas hydrophila), Q44079 (protein)
chain: MMKGWMKCGLAGAVVLMASFWGGSVRAAGMSLTQVSGPVYVVEDNYYVQENSMVYFGAKGVTVVGATWTPDTARELHKLIKRVSRQPVLEVINTNYHTDRAGGNAYWKSIGAKVVSTRQTRDLMKSDWAEIVAFTRKGLPEYPDLPLVLPNVVHEGDFTLQEGKLRAFYAGPAHTPDGIFVYFPDQQVLYGNCILKEKLGNLSFADVKAYPRTLERLKAMKLPIKTVVGGHDSPLHGPELIDHYEALIKAAPQS
As a reminder, the Km is the concentration of substrate that gives half-maximal velocity. The kcat is the number of substrate molecules converted per active site and unit of time at saturation. For the protein B1, the Km was 120 µM in data set [1], 63 µM in data set [2] and 83 µM in data set [3]. Further, the turnover number (kcat) in data set [1] was 210 s⁻¹; in data set [2], 49 s⁻¹; in data set [3], 140 s⁻¹.
